The term ED50 denotes the midpoint of the dose-response relation. Broadly, the TD50 is the 50% point of the dose-response relation for the toxic effect studied. A high value points to lower toxicity.

For data set [1], the species on record is Rattus norvegicus. Description: Protective index (TD50/ED50) was determined against scMet induced seizure in rat. It is filed as functional. In a few lines: (§1)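 Oral dosing in 30% PEG 400: phase IV in mice (0.01 mL/g), phase VI in Sprague-Dawley rats (0.004 mL/g). ED50/TD50 found as in phase II, at the stated time of peak effect. MES current 50 mA in mice, 150 mA in rats. Toxicity by rotorod in mice; positional sense, gait and stance in rats. PI = TD50/ED50.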

The species entered for data set [2] is Rattus norvegicus. The data set can be described thus: Induction of p-nitroanisole-O-dimethylase enzyme was evaluated in units of nmol/min per mg liver of chronic treated rats. The format is functional. In a few lines: (§2)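 Rats (eight per group) given 6 mg/kg po daily, then kept on the same regimen 2 more days. Weights taken on day 7. On day 8 rats decapitated; livers perfused with 0.9% NaCl, weighed and homogenized in 0.25 M sucrose. Microsomal assays per Franklin and Estabrook. Values given as average and deviation.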

For data set [3], the system named is Mus musculus. Description: Inhibition of picrotoxin-induced seizures in mice by ip administration up to 300 mg/kg (d=No protection). The format is functional, organism-based. Also noted: dose 300 mg/kg. In a few lines:
(§3)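 Phase V differentiation in mice: test drug given ip at time of peak therapeutic effect, then the CD₉₇ of each convulsant (picrotoxin, bicuculline, strychnine) given ip as a 0.5% solution; observation 30 min for bicuculline and strychnine, 45 min for picrotoxin. Drug in 30% PEG 400, 0.01 mL/g. ED₅₀ with 95% confidence intervals from ≥3 points in the 10-90% protection range, groups of 6-12 mice.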

The subject of data set [4] is Mus musculus. Description: Inhibition of seizures induced in mice by a convulsant dose of up to 300 mg/kg; d= No protection. The format is functional, organism-based. Also noted: dose 300 mg/kg. In a few lines:
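Convulsant (bicuculline, picrotoxin, strychnine or PTZ) given at CD97 as a 0.5% solution. Observed 30 min (45 min for picrotoxin). PI uses ip mouse TD50.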

The subject of data set [5] is Mus musculus. Description: Anti-seizure activity was evaluated by Neurologic toxicity (rotarod test) at dose 600 mg/kg after 0.5 hours; + denotes neurotoxicity. It is filed as functional, organism-based. On the set-up: dose 600 mg/kg. In a few lines:
(§4)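 Phase I neurotoxicity in mice by rotorod ataxia test. Compound given ip at 30, 100, 300 or 600 mg/kg in 30% PEG 400, read 0.5 h and 4 h after. Scored ++++ to + for toxicity at 30 to 600 mg/kg; - means no toxicity.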

Data set [6] concerns Rattus norvegicus. Description: Time to peak effect in Rats was evaluated by Subcutaneous pentylenetetrazole seizure test in hours by oral administration. The format is functional. In a few lines: (§5)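 Oral dosing in 30% PEG 400: phase IV in mice (0.01 mL/g), phase VI in Sprague-Dawley rats (0.004 mL/g). ED50/TD50 found as in phase II, at the stated time of peak effect. MES current 50 mA in mice, 150 mA in rats. PTZ sc 85 mg/kg in mice, 70 mg/kg in rats. Toxicity by rotorod in mice; positional sense, gait and stance in rats. PI = TD50/ED50.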

The species named for data set [7] is Mus musculus. Description: Median hypnotic dose was evaluated by loss of righting reflex. It is filed as functional.
The species entered for data set [8] is Rattus norvegicus. The data set can be described thus: Total body weight up to 7th day was evaluated in grams of chronic treated rats. It is filed as functional. In a few lines: as §2
Data set [9] relates to Rattus norvegicus. Description: […] was evaluated by Neurologic toxicity (rotarod test) in Rats by oral administration. It is filed as functional. (Falling from the rotarod earlier than controls is read as motor impairment.)
Data set [10] deals with Mus musculus. Description: Median toxic dose was evaluated by […] through intraperitoneal administration. The format is functional. Background: The maximal electroshock test induces tonic seizures with an electrical stimulus.
In data set [11] the test system is Mus musculus. The data set can be described thus: […] was evaluated by Neurologic toxicity (rotarod test) in mice by oral administration. The format is functional. In a few lines:
as §5

Data set [12] has as its system Mus musculus. Description: Anti-seizure activity was evaluated by Subcutaneous pentylenetetrazole seizure test at dose 600 mg/kg after 0.5 hours; + denotes neurotoxicity. It is filed as functional, organism-based. Also noted: dose 600 mg/kg. In a few lines: (§6)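 Phase I screen in mice: ip dosing at 30, 100, 300 and 600 mg/kg in 30% PEG 400, read 0.5 h and 4 h after. Pentylenetetrazol given sc at CD97 (85 mg/kg). Protection means no clonic spasm of at least 5 s over 30 min. Scored ++++ to + for 30 to 600 mg/kg.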

In data set [13] the test system is Mus musculus. Description: Time to peak effect in mice was evaluated by Maximal electroshock seizure (MES) test in hours by oral administration. The format is functional. In a few lines:
as §5

Data set [14] has as its system Mus musculus. The data set can be described thus: Median lethal dose was evaluated by mortality after 24 hr through ip injection administration; d= Hypnosis and death occurred. It is filed as ADME, organism-based. Particulars: in vivo. In a few lines: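 Mice were dosed ip in 30% PEG 400. Mortality was scored 24 h after injection in groups of eight. The 24-h LD₅₀ was derived as for the ED₅₀/TD₅₀, with 95% confidence intervals.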

The subject of data set [15] is Mus musculus. The data set can be described thus: Time to peak effect in mice was evaluated by Neurologic toxicity (rotarod test) in hours by oral administration. The format is functional. In a few lines: as §5
The subject of data set [16] is Mus musculus. Description: Median effective dose was evaluated by subcutaneous pentylenetetrazole seizure test through intraperitoneal administration. It is filed as functional. In a few lines: (§7)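 Phase II in mice, ip dosing in 30% PEG 400. Groups of 6-12 mice per dose until at least three points fall in 10-90% protection. […] MES: 50 mA, 0.2 s corneal. scMet: pentylenetetrazol 85 mg/kg sc.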

Data set [17] has as its system Mus musculus. The data set can be described thus: Median Effective dose was evaluated by Maximal electroshock seizure (MES) test in mice by oral administration. The format is functional.
Data set [18] has as its system Rattus norvegicus. The data set can be described thus: Median Effective dose was evaluated by Subcutaneous pentylenetetrazole seizure test in Rats by oral administration up to 40 mg/kg; b=no protection. It is filed as functional, organism-based. On the set-up: dose 40 mg/kg. In a few lines: as §5
In data set [19] the test system is Mus musculus. The data set can be described thus: Inhibition of seizures induced in mice by a convulsant dose of strychnine through ip administration. The format is functional. In a few lines:
as §3

Data set [20] deals with Mus musculus. The data set can be described thus: Median Effective dose was evaluated by Subcutaneous pentylenetetrazole seizure test in mice by oral administration. It is filed as functional.
The subject of data set [21] is Mus musculus. The data set can be described thus: Time to peak effect in mice was evaluated by Subcutaneous pentylenetetrazole seizure test in hours by oral administration. The format is functional. In a few lines:
as §5

Data set [22] is filed under the species Mus musculus. Description: Time to peak activity was evaluated by Maximal electroshock seizure test in hours. The format is functional.
For data set [23], the system named is Mus musculus. The data set can be described thus: (§8) Median effective dose was evaluated by Maximal electroshock seizure test through intraperitoneal administration. It is filed as functional. Particulars: ip. In a few lines:
as §7

Data set [24] relates to Rattus norvegicus. Description: The loss of righting reflex time was evaluated in chronic treated rats by hexobarbital injection at a hypnotic dose 100 mg/kg. It is filed as functional. In a few lines:
(§9)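 Rats, eight per group, dosed po daily: vehicle for 4 days then 6 mg/kg on day 5 (acute), or 6 mg/kg daily for 5 days (chronic). Hexobarbital 100 mg/kg ip on day 6. Loss-of-righting-reflex time recorded to the nearest minute; group mean taken.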

For data set [25], the system named is Rattus norvegicus. The data set can be described thus: Time to peak effect in Rats was evaluated by Maximal electroshock seizure (MES) test in hours by oral administration. The format is functional. In a few lines:
as §5

Data set [26] has as its system Rattus norvegicus. Description: Time to peak effect in Rats was evaluated by Neurologic toxicity (rotarod test) in hours by oral administration. It is filed as functional.
The species entered for data set [27] is Rattus norvegicus. The data set can be described thus: Total liver Protein up to 7th day was evaluated in mg/liver of chronic treated rats. The format is functional. In a few lines: as §2
The species entered for data set [28] is Rattus norvegicus. The data set can be described thus: Protective index (TD50/ED50) was determined against MES induced seizure in rat. The format is functional. In a few lines: as §1
Data set [29] is filed under the species Mus musculus. Description: Anti-seizure activity was evaluated by Neurologic toxicity (rotarod test) after 4.0 hours; - denotes no antiseizure activity. The format is functional, organism-based. In a few lines:
as §4

The species named for data set [30] is Rattus norvegicus. Description: zInduction of NADPH cytochrome C reductase enzyme was evaluated in units of nmol/min per mg liver of chronic treated rats. It is filed as functional. In a few lines:
as §2

For data set [31], the system named is Rattus norvegicus. The data set can be described thus: The loss of righting reflex time was evaluated in acute control rats by hexobarbital injection at a hypnotic dose 100 mg/kg. The format is functional. In a few lines: as §9
Data set [32] has as its system Rattus norvegicus. The data set can be described thus: Median Effective dose was evaluated by Maximal electroshock seizure (MES) test in Rats by oral administration. The format is functional.
The species entered for data set [33] is Mus musculus. The data set can be described thus: Time to peak toxicity was evaluated by Maximal electroshock seizure test in hours. The format is functional.
The species entered for data set [34] is Rattus norvegicus. Description: Induction of cytochrome P-450 enzyme was evaluated in units of nmol of enzyme/mg liver of chronic treated rats.
The subject of data set [35] is Mus musculus. Description: Anti-seizure activity was evaluated by Subcutaneous pentylenetetrazole seizure test at dose 300 mg/kg after 4.0 hours; ++ denotes antiseizure activity. The format is functional, organism-based. Also noted: dose 300 mg/kg. In a few lines: as §6
The test system of data set [36] is Mus musculus. Description: Anti-seizure activity was evaluated by Neurologic toxicity (rotarod test) at dose 600 mg/kg after 4.0 hours; + denotes neurotoxicity. The format is functional, organism-based. Also noted: dose 600 mg/kg. In a few lines: as §4
The test system of data set [37] is Mus musculus. Description: Anti-seizure activity was evaluated by Maximal electroshock seizure (MES) test at dose 300 mg/kg after 0.5 hours; ++ denotes antiseizure activity. The format is functional, organism-based. Also noted: dose 300 mg/kg. In a few lines:
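Phase I screen in mice: ip injection at 30, 100, 300 and 600 mg/kg in 30% PEG 400 (0.01 mL/g). Test run 0.5 h and 4 h after dosing. 60-Hz AC, 50 mA, via corneal electrodes for 0.2 s. Protection means abolition of hind-leg tonic extension. Scored ++++ to + for activity at 30 to 600 mg/kg.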

Data set [38] concerns Mus musculus. Described as §8. It is filed as functional. Particulars: ip. In a few lines:
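Phase II in mice, ip dosing in 30% PEG 400. Groups of 6-12 mice per dose until at least three points fall in 10-90% protection.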
The source holds these as a separate data set.

The test system of data set [39] is Mus musculus. Description: Anti-seizure activity was evaluated by Neurologic toxicity (rotarod test) at dose 300 mg/kg after 0.5 hours; ++ denotes antiseizure activity. It is filed as functional, organism-based. Also noted: dose 300 mg/kg. In a few lines:
as §4

Consider `O=C(Cc1ccccc1)NS(=O)(=O)C(F)(F)F`, for which the PI came to 34 in [1] and 53 in data set [28]. The Induction in data set [2] came to 0.36; in data set [30], 109.9; in [34], 0.41. Moreover, the ED50 result in data set [3] is “No protection”; in [4], “No protection”; in data set [16], 10 mg/kg; in data set [17], 8.4 mg/kg; in data set [18], “No protection”; in [19] it was 56 mg/kg. Besides, the ED50 stood at 60 mg/kg in data set [20], 6.2 mg/kg in data set [23] and 6.1 mg/kg in [32]. The Activity entry is “Antiseizure activity” in data set [5], “Antiseizure activity” in data set [12] and “No activity” in data set [29]. Besides, the TPE in data set [6] came to 8 h; in data set [13], 8 h; in data set [15] it was 24 h; in [21] it was 8 h; in [22], 6; in [25], 8 h. For the same molecule, the values for the TPE in [26] and in data set [33] were 24 h and 24, respectively. This molecule also registered an HD50 in data set [7] of 522 mg/kg. Also, the Weight in [8] came out at 128.8. The figures for the TD50 in data set [9], in data set [10] and in data set [11] were 40 mg/kg, 329 mg/kg and above 1000 mg/kg, respectively. The LD50 result in [14] was “No protection”. Moreover, the Sleep time in data set [24] is 51; in data set [31], 33. The same molecule showed a Protein in [27] of 40.4.
With `COc1ccc(CC(=O)NS(=O)(=O)C(F)(F)F)cc1`, the Activity entry in data set [35], in data set [36], in data set [37] and in data set [39] was “Antiseizure activity” each time. Moreover, the PI in [1] was 10; in data set [28] it was 17. In data set [10], the TD50 is 557 mg/kg. In addition, the figures for the ED50 in data set [16] and in [38] were 53 mg/kg and 33 mg/kg, respectively. In addition, the TPE in [22] is 2; in [33], 0.5.
